Assay results published in ChEMBL document CHEMBL5390273, “Discovery of a Hydroxylamine-Based Brain-Penetrant EGFR Inhibitor for Metastatic Non-Small-Cell Lung Cancer” (J Med Chem, 2023).
Active and inactive are the calls of the source. No cut-off for these calls is given here.

How the values were obtained:
[1] = Mutagenicity in Salmonella typhimurium TA1537 at 5 to 100 uM incubated for 96 hrs by Ames fluctuation assay; assay type: toxicity; details: salmonella enterica subsp. enterica serovar typhimurium, dose 5-100 µM
In short: (§1)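 Fluctuation format in 384-well plates at 37 °C for 96 h. Tested at 5, 10, 50 and 100 μM, 48 replicates per concentration, with and without rat liver S9. Revertant wells counted when OD430/OD570 > 1.0, compared with control by one-tailed Fisher's exact test. Parallel bacterial cytotoxicity test (OD650) at 0.6–100 μM, with growth below 60% of control flagged as cytotoxic.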

[2] = Mutagenicity in Salmonella typhimurium TA1537 at 5 to 100 uM incubated for 96 hrs in presence of rat liver S9 fraction by Ames fluctuation assay; assay type: toxicity, subcellular; details: salmonella enterica subsp. enterica serovar typhimurium, s9, 96 h, dose 5-100 µM; in short: as §1
[3] = Mutagenicity in Salmonella typhimurium TA100 at 5 to 100 uM incubated for 96 hrs in presence of rat liver S9 fraction by Ames fluctuation assay; assay type: toxicity, subcellular; details: salmonella enterica subsp. enterica serovar typhimurium, s9, 96 h, dose 5-100 µM; in short: as §1
[4] = Mutagenicity in Salmonella typhimurium TA98 at 5 to 100 uM incubated for 96 hrs in presence of rat liver S9 fraction by Ames fluctuation assay; assay type: toxicity, subcellular; details: salmonella enterica subsp. enterica serovar typhimurium, s9, 96 h, dose 5-100 µM; in short: as §1
[5] = Mutagenicity in Salmonella typhimurium TA98 at 5 to 100 uM incubated for 96 hrs by Ames fluctuation assay; assay type: toxicity; details: salmonella enterica subsp. enterica serovar typhimurium, dose 5-100 µM; in short: as §1
[6] = Mutagenicity in Salmonella typhimurium TA1535 at 5 to 100 uM incubated for 96 hrs in presence of rat liver S9 fraction by Ames fluctuation assay; assay type: toxicity, subcellular; details: salmonella enterica subsp. enterica serovar typhimurium, s9, 96 h, dose 5-100 µM; in short: as §1
[7] = Unbound brain-to-plasma concentration ratio in Han Wistar rat at 10 mg/kg,po and measured after 16 hrs by LC-MS/MS analysis; assay type: ADME, organism-based; details: read-out: K(p,uu,brain)
[8] = Mutagenicity in Salmonella typhimurium TA100 at 5 to 100 uM incubated for 96 hrs by Ames fluctuation assay; assay type: toxicity; details: salmonella enterica subsp. enterica serovar typhimurium, dose 5-100 µM; in short: as §1
[9] = Mutagenicity in Salmonella typhimurium TA1535 at 5 to 100 uM incubated for 96 hrs by Ames fluctuation assay; assay type: toxicity; details: salmonella enterica subsp. enterica serovar typhimurium, dose 5-100 µM; in short: as §1
[10] = Toxicity in Sprague-Dawley rat assessed as at 1 mg/kg, iv; details: in vivo
[11] = Toxicity in Sprague-Dawley rat assessed as at 5 mg/kg, po; details: in vivo
[12] = Mutagenicity in Salmonella typhimurium TA1537 at 5 to 50 uM incubated for 96 hrs in presence of rat liver S9 fraction by Ames fluctuation assay; assay type: toxicity, subcellular; details: salmonella enterica subsp. enterica serovar typhimurium, s9, 96 h, dose 5-50 µM; in short: as §1
[13] = system: HCC827; experiment: Antitumor activity against human luciferase tagged HCC827 cells xenografted in intracranial PDX BALB/c mouse model assessed as tumor regression at 10 mg/kg,po BID for 21 days by Bioluminescence imaging analysis; assay type: functional, organism-based; details: time 21.0 day
In short: (§2)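 Female BALB/c nude mice given 3 × 10^5 HCC827-luc cells in 2 μL RPMI1640 into the right forebrain under anesthesia. Randomized on day 20 after inoculation, n = 10 per group. Dosed PO b.i.d. at 12 h intervals for 21 days in 1% methylcellulose, with vehicle control. Biweekly IVIS imaging 10 min after IP D-luciferin, plus biweekly body weight. Day-21 means compared by unpaired two-tailed t-test.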

[14] = Mutagenicity in Salmonella typhimurium TA1535 at 5 to 50 uM incubated for 96 hrs in presence of rat liver S9 fraction by Ames fluctuation assay; assay type: toxicity, subcellular; details: salmonella enterica subsp. enterica serovar typhimurium, s9, 96 h, dose 5-50 µM; in short: as §1
[15] = Mutagenicity in Salmonella typhimurium TA1535 at 5 to 50 uM incubated for 96 hrs by Ames fluctuation assay; assay type: toxicity; details: salmonella enterica subsp. enterica serovar typhimurium, dose 5-50 µM; in short: as §1
[16] = AUC (0 to infinity) in BALB/c mouse at 3 mg/kg, iv and measured upto 24 hrs by LC-MS/MS analysis; assay type: ADME, organism-based; parameters: dose 3 mg/kg, time < 24 hrs, route iv; details: in vivo
In short: (§3)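 Female BALB/c nude mice or male Sprague-Dawley rats, 6–8 weeks old, n = 3 per route. IV by tail vein in DMSO:10% captisol in saline 1:99. PO by gavage in 1% methylcellulose. […] Assayed by LC-MS/MS, non-compartmental PK, mean ± SD.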

[17] = Genotoxicity in Chinese hamster CHO-K1 cells at 8 to 1000 uM incubated for 24 hrs by micronucleus test; assay type: toxicity, cell-based, Cricetulus griseus; details: cho-k1, 24 h, dose 8-1000 µM
In short: (§4)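 CHO-K1 cells, 96-well format, exposed to 8–1000 μM for either 4 h at 37 °C with rat liver S9 or 24 h at 37 °C without S9. Micronuclei detected by high-content fluorescence imaging. Positive controls were cyclophosphamide 7.2 μM and mitomycin C 0.3 μM. One-tailed two-sample equal-variance t-test.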

[18] = Genotoxicity in Chinese hamster CHO-K1 cells at 8 to 1000 uM incubated for 4 hrs in presence of rat liver S9 fraction by micronucleus test; assay type: toxicity, subcellular, Cricetulus griseus; details: s9, 4 h, dose 8-1000 µM; in short: as §4
[19] = Mutagenicity in Salmonella typhimurium TA100 at 5 to 50 uM incubated for 96 hrs by Ames fluctuation assay; assay type: toxicity; details: salmonella enterica subsp. enterica serovar typhimurium, dose 5-50 µM; in short: as §1
[20] = Toxicity in intracranial PDX BALB/c mouse model xenografted with human luciferase tagged HCC827 cells assessed as body weight loss at 10 mg/kg,po BID for 21 days; assay type: organism-based; details: in vivo, 504 h, time 21 day; in short: as §2
[21] = AUC (0 to infinity) in Sprague-Dawley rat at 2 mg/kg, iv and measured upto 24 hrs by LC-MS/MS analysis; assay type: ADME, organism-based; parameters: dose 2 mg/kg, time < 24 hrs, route iv; details: in vivo; in short: as §3
[22] = Mutagenicity in Salmonella typhimurium TA98 at 5 to 50 uM incubated for 96 hrs by Ames fluctuation assay; assay type: toxicity; details: salmonella enterica subsp. enterica serovar typhimurium, dose 5-50 µM; in short: as §1
[23] = Metabolic stability in human hepatocytes assessed as metabolite formation at 10 uM incubated for 4 hrs by UHPLC-MS/MS analysis; assay type: ADME, cell-based, Hepatocyte
In short: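 Human hepatocytes at 1.0 × 10^6 cells/mL incubated with compound at 10 μM for 0, 120 and 240 min at 37 °C. Quenched with 2 volumes of acetonitrile, centrifuged at 16,000g for 15 min, and supernatant analyzed by UHPLC-MS/MS.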

[24] = Mutagenicity in Salmonella typhimurium TA100 at 5 to 50 uM incubated for 96 hrs in presence of rat liver S9 fraction by Ames fluctuation assay; assay type: toxicity, subcellular; details: salmonella enterica subsp. enterica serovar typhimurium, s9, 96 h, dose 5-50 µM; in short: as §1
[25] = Toxicity in intracranial PDX BALB/c mouse model xenografted with human luciferase tagged HCC827 cells assessed as adverse clinical effects at 10 mg/kg,po BID for 21 days; assay type: organism-based; details: in vivo, 504 h, time 21 day; in short: as §2
[26] = AUC (0 to infinity) in BALB/c mouse at 30 mg/kg, po and measured upto 24 hrs by LC-MS/MS analysis; assay type: ADME, organism-based; parameters: dose 30 mg/kg, time < 24 hrs, route po; details: in vivo; in short: as §3
[27] = Mutagenicity in Salmonella typhimurium TA1537 at 5 to 50 uM incubated for 96 hrs by Ames fluctuation assay; assay type: toxicity; details: salmonella enterica subsp. enterica serovar typhimurium, dose 5-50 µM; in short: as §1
[28] = Mutagenicity in Salmonella typhimurium TA98 at 5 to 50 uM incubated for 96 hrs in presence of rat liver S9 fraction by Ames fluctuation assay; assay type: toxicity, subcellular; details: salmonella enterica subsp. enterica serovar typhimurium, s9, 96 h, dose 5-50 µM; in short: as §1
[29] = Dissociation constant, pKa of compound by pH-metric titration method; assay type: physicochemical

In the case of COc1cc2ncnc(Nc3ccc(F)c(Cl)c3)c2cc1OCCCN1CCOCC1 [GEFITINIB], the Activity [1] is reported as “Non-Toxic”, the Activity [2] is reported as “Non-Toxic” and the Activity [3] is reported as “Non-Toxic”. For the same compound, the Activity [4] was “Non-Toxic”, the Activity [5] was “Non-Toxic” and the Activity [6] was “Non-Toxic”. The Kp uu at 16 h [7] was 0.009, the Activity [8] was “Non-Toxic” and the Activity [9] was “Non-Toxic”.
For COc1cc2ncnc(Nc3cccc(Cl)c3F)c2cc1OCCON1CCOCC1, the Activity [1] was “Non-Toxic”, the Activity [10] was “Non-Toxic” and the Activity [2] was “Non-Toxic”. The Activity [3] was “Non-Toxic”, the Activity [11] was “Non-Toxic” and the Activity [4] was “Non-Toxic”. For the same compound, the Activity [5] was “Non-Toxic”, the Activity [6] was “Non-Toxic” and the Activity [8] was “Non-Toxic”. For the same compound, the Activity [9] was “Non-Toxic”.
For COc1cc2ncnc(Nc3cccc(Cl)c3F)c2cc1OCCON1CCN(C)CC1, the Activity [12] was “Non-Toxic”, the Activity [13] was “Active” and the Activity [14] was “Non-Toxic”. For the same compound, the Activity [15] was “Non-Toxic”, the AUC [16] was 0.866 µM·h and the Activity [17] was “Non-Toxic”. For the same compound, the Activity [18] was “Non-Toxic”, the Activity [19] was “Non-Toxic” and the Activity [20] was “Non-Toxic”. For the same compound, the AUC(0-inf) [21] was 0.61 µM·h, the Activity [22] was “Non-Toxic” and the Drug metabolism [23] was < 5%. The Activity [24] was “Non-Toxic”, the Activity [25] was “Non-Toxic” and the AUC(0-inf) [26] was 5.29 µM·h. The Activity [27] was “Non-Toxic” and the Activity [28] was “Non-Toxic”.
For NO [HYDROXYAMINE], the pKa [29] was 5.9.
In the case of COc1cc2ncnc(Nc3ccc(F)c(Cl)c3)c2cc1OCCON1CCOCC1, the Activity [1] is reported as “Non-Toxic”, the Activity [2] is reported as “Non-Toxic” and the Activity [3] is reported as “Non-Toxic”. The Activity [4] was “Non-Toxic”, the Activity [5] was “Non-Toxic” and the Activity [6] was “Non-Toxic”. For the same compound, the Activity [8] was “Non-Toxic” and the Activity [9] was “Non-Toxic”.
